Tests used:
Trypanosoma brucei [1] = experiment: In vitro antiparasitic activity against Trypanosoma brucei was tested by sigmoidal regression analysis; assay type: functional; conditions: read-out: ED50 (the source's name)
How it was run: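 T. b. brucei S427 bloodstream trypomastigotes at 2 × 10⁵/mL in HMI-18 medium, in triplicate, with a 3-fold dilution series starting at 30 µM. Incubated 3 days at 37 °C in 5% CO₂. Pentamidine served as positive control. Viability read by tetrazolium colorimetric assay on day 3. ED50 by sigmoidal regression.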

[2] = Compound dose toxic against macrophages of Trypanosoma cruzi; assay type: ADME
How it was run: (§1)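 Starch-induced peritoneal macrophages from female CD1 mice, 4 × 10⁵/mL in RPMI-1640, infected 5:1 with T. cruzi Y-strain trypomastigotes from MDCK overlay. Drug in 3-fold dilution series, quadruplicate, 3 days. Slides methanol-fixed and Giemsa-stained.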

Trypanothione reductase = Trypanothione reductase (Trypanosoma cruzi, UniProt P28593); experiment: Inhibitory activity against Trypanosoma cruzi trypanothione disulfide reductase, assay in presence of 57 uM T(S)2.
Trypanothione reductase, sequence (P28593 whole entry): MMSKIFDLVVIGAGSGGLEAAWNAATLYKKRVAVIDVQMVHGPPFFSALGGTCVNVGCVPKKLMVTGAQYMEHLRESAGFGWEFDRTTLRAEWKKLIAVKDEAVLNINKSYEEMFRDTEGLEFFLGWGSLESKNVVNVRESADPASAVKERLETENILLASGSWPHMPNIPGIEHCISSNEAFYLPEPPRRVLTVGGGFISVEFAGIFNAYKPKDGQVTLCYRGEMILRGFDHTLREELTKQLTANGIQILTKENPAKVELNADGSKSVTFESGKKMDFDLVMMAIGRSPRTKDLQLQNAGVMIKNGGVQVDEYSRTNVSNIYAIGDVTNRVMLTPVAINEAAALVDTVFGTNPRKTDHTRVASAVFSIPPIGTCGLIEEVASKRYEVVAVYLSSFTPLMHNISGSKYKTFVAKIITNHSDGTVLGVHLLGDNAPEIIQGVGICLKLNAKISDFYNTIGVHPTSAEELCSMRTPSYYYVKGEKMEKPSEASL
How it was run: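 Assay contained 250 µM NADPH, 57 µM T(S)₂, inhibitor at 0.3–50 µM and 1% DMSO final. Started with enzyme; NADPH loss followed at 340 nm. IC50 in duplicate.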

Trypanosoma cruzi = experiment: In vitro antiparasitic activity against Trypanosoma cruzi was tested by sigmoidal regression analysis; assay type: functional; conditions: read-out: ED50 (the source's name)
How it was run: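 Mouse peritoneal macrophages (female CD1, starch-elicited, harvested 24 h) infected with L. donovani amastigotes (strain MHOM/ET/67/L82, hamster spleen) or T. cruzi Y-strain trypomastigotes (5:1, from MDCK overlay). Infected cells exposed to a 3-fold dilution series in quadruplicate for 5 days (L. donovani) or 3 days (T. cruzi). Giemsa-stained slides scored for % macrophages cleared of amastigotes versus untreated cultures. ED50 by sigmoidal regression.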

[3] = Compound dose toxic against mouse peritoneal macrophages infected with Leishmania donovani; assay type: ADME
How it was run: (§2)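 Starch-induced peritoneal macrophages from female CD1 mice, 4 × 10⁵/mL in RPMI-1640, infected with L. donovani (MHOM/ET/67/L82) amastigotes from hamster spleen. Drug in 3-fold dilution series, quadruplicate, 5 days. Giemsa-stained slides.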

[4] = Compound dose toxic against mouse peritoneal macrophages infected with Leishmania donovani (100% inhibition); assay type: ADME; how it was run: as §2
[5] = Compound dose toxic against macrophages of Trypanosoma cruzi (100% inhibition); assay type: ADME; how it was run: as §1
Trypanosoma brucei [6] = experiment: In vitro antiparasitic activity against Trypanosoma brucei was tested by sigmoidal regression analysis; conditions: read-out: ED50 (the source's name)
[7] = Compound dose toxic against mouse peritoneal macrophages infected with Leishmania donovani (100 % inhibition); assay type: ADME; how it was run: as §2
[8] = Compound dose toxic against macrophages of Trypanosoma cruzi (100 % inhibition); assay type: ADME; how it was run: as §1

Row | SMILES | EC50 (Trypanosoma brucei [1]) [µM] | Toxic dose [2] [µM] | IC50 (Trypanothione reductase) [µM] | Toxic dose [3] [µM] | further results
1 | CC1=C(NCCCNCCC/N=C2/C(=O)c3ccccc3C(O)=C2C)C(=O)c2ccccc2C1=O | > 12.5 | 10 | 9 | – | –
2 | CC1=C(CCCC(=O)NCCCNCCCNC(=O)CCCC2=C(C)C(=O)c3ccccc3C2=O)C(=O)c2ccccc2C1=O | 27 | – | 11 | – | EC50 (Trypanosoma cruzi): > 49 µM
3 | CC1=C(NCCCNCCCCNCCCNC2=C(C)C(=O)c3ccccc3C2=O)C(=O)c2ccccc2C1=O | > 1 | 1 | 6.5 | 30 | –
4 | CC1=C(NCCCNCCCN)C(=O)c2c(O)cccc2C1=O | > 12.5 | 1 | 57 | – | –
5 | CC1=C(NCCCCN)C(=O)c2ccccc2C1=O | > 12.5 | 3 | > 57 | – | –
6 | CC1=C(NCCCNCCCCNCCCN)C(=O)c2c(O)cccc2C1=O | > 30 | 1 | 28 | – | –
7 | CC1=C(NCCCN2CCN(CCCNC3=C(C)C(=O)c4ccccc4C3=O)CC2)C(=O)c2ccccc2C1=O | > 12.5 | 30 | 10 | – | –
8 | CN1CCN(CCCNC(=O)CCCCCC2=C(CCCCCC(=O)NCCCN3CCN(C)CC3)C(=O)c3c(O)cccc3C2=O)CC1 | 10.1 | 30 | 0.8 | 10 | –
9 | CC1=C(CCC(=O)NCCCN2CCN(C)CC2)C(=O)c2ccccc2C1=O | > 10 | 30 | 38 | – | –
10 | CN1CCN(CCCNC(=O)CCCC2=C(CCCC(=O)NCCCN3CCN(C)CC3)C(=O)c3c(O)cccc3C2=O)CC1 | 259 | – | 11 | – | EC50 (Trypanosoma cruzi): 59 µM
11 | CC1=C(NCCCNCCCCNCCCN)C(=O)c2ccccc2C1=O | 30 | 1 | 28 | 30 | –
12 | CN1CCN(C(=O)CCCCCC2=C(CCCCCC(=O)N3CCN(C)CC3)C(=O)c3c(O)cccc3C2=O)CC1 | 13.1 | 3 | 2.9 | 3 | –
13 | CC1=C(O)c2cccc(O)c2C(=O)/C1=N\CCCN1CCN(C)CC1 | > 12.5 | – | > 57 | – | Toxic dose [4]: 30 µM; Toxic dose [5]: 10 µM
14 | CC1=C(CCC(=O)NCCCN2CCN(CCCNC(=O)CCC3=C(C)C(=O)c4cccc(O)c4C3=O)CC2)C(=O)c2c(O)cccc2C1=O | – | – | 2.6 | – | EC50 (Trypanosoma cruzi): 44 µM; EC50 (Trypanosoma brucei [6]): 30.3 µM
15 | CC1=C(NCCCN2CCN(CCCN)CC2)C(=O)c2c(O)cccc2C1=O | > 3 | 3 | 39 | 30 | –
16 | CN1CCN(C(=O)CCCCC2=C(CCCCC(=O)N3CCN(C)CC3)C(=O)c3c(O)cccc3C2=O)CC1 | > 56 | 10 | 5.9 | 3 | –
17 | CC1=C(CCC(=O)NCCCN2CCN(C)CC2)C(=O)c2c(O)cccc2C1=O | > 10 | 10 | 16 | – | –
18 | CC1=CC(=O)c2ccccc2C1=O [MENADIONE] | – | 10 | – | 30 | –
19 | CC1=CC(=O)c2c(O)cccc2C1=O [PLUMBAGIN] | 1.5 | – | – | – | Toxic dose [7]: 3 µM; Toxic dose [8]: 10 µM

From ChEMBL document CHEMBL1134791, “2- and 3-substituted 1,4-naphthoquinone derivatives as subversive substrates of trypanothione reductase and lipoamide dehydrogenase from Trypanosoma cruzi: synthesis and correlation between redox cycling activities and in vitro cytotoxicity” (J Med Chem, 2001)
